Laboratory results taken from ChEMBL document CHEMBL1152557, “Solution-phase parallel synthesis of substituted chalcones and their antiparasitary activity against Giardia lamblia” (Bioorg Med Chem, 2009).
Converted amounts (≈) assume the structure as drawn. The source made the active and inactive calls. No cut-off for these calls is given here.

Experiments:
Format in all cases: functional, organism-based
Enterococcus faecalis = assay: Antimicrobial activity against Enterococcus faecalis ATCC 29212 up to 100 ug/mL by broth microdilution assay
Staphylococcus aureus = assay: Antimicrobial activity against Staphylococcus aureus ATCC 29213 up to 100 ug/mL by broth microdilution assay
Giardia intestinalis [1] = assay: Antigiardial activity against Giardia lamblia WB (ATCC 30957) trophozoites assessed as mild activity after 24 hrs by trypan blue assay; conditions: Giardia duodenalis
In short: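 Mid-log trophozoites chilled on ice 20 min, resuspended and counted by hemocytometer; 1.5 × 10⁵ cells per well, final volume 1.5 mL, incubated 24 h at 37 °C with compound (DMSO stock diluted in medium, DMSO ≤5% v/v) at 100 µg/mL. Plates re-chilled on ice 20 min before counting. Mortality from trypan blue staining plus loss of motility. Controls: metronidazole 1–5 µg/mL, DMSO vehicle.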

Escherichia coli = assay: Antimicrobial activity against Escherichia coli ATCC 25922 up to 100 ug/mL by broth microdilution assay
Pseudomonas aeruginosa = assay: Antimicrobial activity against Pseudomonas aeruginosa ATCC 27853 up to 100 ug/mL by broth microdilution assay
Giardia intestinalis [2] = assay: Antigiardial activity against Giardia lamblia WB (ATCC 30957) trophozoites after 24 hrs by trypan blue assay; conditions: Giardia duodenalis; for LC50: read-out: LD50 (the source's name)
In short: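 Mid-log trophozoites, ice-chilled 20 min and counted by hemocytometer, 1.5 × 10⁵ cells per well in 1.5 mL final volume, incubated 24 h at 37 °C with compounds (DMSO stock diluted in medium, DMSO ≤5% v/v) at 100 µg/mL, then 1–100 µg/mL for selected ones. Metronidazole 1–5 µg/mL and DMSO controls. Plates ice-chilled 20 min, cells resuspended, counted. Mortality by trypan blue staining and absence of motility. IC50 and LD50 by probit analysis.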

COc1ccc(C(=O)/C=C/c2ccc(OC)cc2OC)cc1
Activity (Enterococcus faecalis): inactive | Activity (Staphylococcus aureus): inactive | Activity (Giardia intestinalis [1]): Active | Activity (Escherichia coli): inactive | Activity (Pseudomonas aeruginosa): inactive

COc1ccc(/C=C/C(=O)c2ccc(Cl)cc2)cc1
Activity (Enterococcus faecalis): inactive | Activity (Staphylococcus aureus): inactive | Activity (Giardia intestinalis [1]): Active | Activity (Escherichia coli): inactive | Activity (Pseudomonas aeruginosa): inactive

COc1ccc(C(=O)/C=C/c2ccccc2)cc1
Activity (Enterococcus faecalis): inactive | Activity (Staphylococcus aureus): inactive | Activity (Giardia intestinalis [1]): Active | Activity (Escherichia coli): inactive | Activity (Pseudomonas aeruginosa): inactive

COc1ccc(C(=O)/C=C/c2ccc(Cl)cc2)cc1
Activity (Enterococcus faecalis): inactive | Activity (Staphylococcus aureus): inactive | IC50 (Giardia intestinalis [2]): 15 µg/mL (≈ 55.1 µM) | LC50 (Giardia intestinalis [2]): 7.52 µg/mL (≈ 27.6 µM) | Activity (Escherichia coli): inactive | Activity (Pseudomonas aeruginosa): inactive

COc1ccc(C(=O)/C=C/c2ccccc2F)cc1
Activity (Enterococcus faecalis): inactive | Activity (Staphylococcus aureus): inactive | IC50 (Giardia intestinalis [2]): 12.7 µg/mL (≈ 49.6 µM) | LC50 (Giardia intestinalis [2]): 1.99 µg/mL (≈ 7.77 µM) | Activity (Escherichia coli): inactive | Activity (Pseudomonas aeruginosa): inactive

COc1ccc(/C=C/C(=O)c2ccccc2)cc1
Activity (Enterococcus faecalis): inactive | Activity (Staphylococcus aureus): inactive | Activity (Giardia intestinalis [1]): Active | Activity (Escherichia coli): inactive | Activity (Pseudomonas aeruginosa): inactive

COc1ccc(/C=C/C(=O)c2ccc(OC)cc2)cc1
Activity (Enterococcus faecalis): inactive | Activity (Staphylococcus aureus): inactive | Activity (Giardia intestinalis [1]): Active | Activity (Escherichia coli): inactive | Activity (Pseudomonas aeruginosa): inactive

Cc1ncc([N+](=O)[O-])n1CCO [METRONIDAZOLE]
IC50 (Giardia intestinalis [2]): 2.88 µg/mL (≈ 16.8 µM) | LC50 (Giardia intestinalis [2]): 1.63 µg/mL (≈ 9.52 µM)

Cc1ccc(/C=C/C(=O)c2ccccc2)cc1
Activity (Enterococcus faecalis): inactive | Activity (Staphylococcus aureus): inactive | Activity (Giardia intestinalis [1]): Active | Activity (Escherichia coli): inactive | Activity (Pseudomonas aeruginosa): inactive

Cc1ccc(/C=C/C(=O)c2ccc(F)cc2)cc1
Activity (Enterococcus faecalis): inactive | Activity (Staphylococcus aureus): inactive | IC50 (Giardia intestinalis [2]): 15.3 µg/mL (≈ 63.7 µM) | LC50 (Giardia intestinalis [2]): 9.67 µg/mL (≈ 40.2 µM) | Activity (Escherichia coli): inactive | Activity (Pseudomonas aeruginosa): inactive
